The subject of assay [1] is Mus musculus. The experiment in a line: Antitumor activity against B16 melanoma cells at a dose of 5 mg/kg administered intraperitoneally to mice. Type of assay: functional. Particulars: route intraperitoneal. A digest of the protocol: (§1)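 Hybrid BD F1 mice were inoculated ip at D0 with 0.5 mL of B16 melanoma homogenate (1 g tumor in 10 mL physiological serum). Drugs were given ip daily D1-9. Cisplatin 0.5 mg/kg was the positive control under the same schedule.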

Assay [2] deals with Mus musculus. As to the kind of experiment: Antitumor activity against P388 leukemia in mice at a dose of 1.5 mg/kg administered intraperitoneally for 5 days. Type of assay: functional. Particulars: route intraperitoneal. Summed up: (§2)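 CDF1 hybrid male or female mice, 10 per group, were inoculated ip with 10^6 viable P388 cells on day 0. Drugs in distilled water were given ip (0.1 mL/10 g body weight) daily D1-5. Vehicle, 5-fluorouracil and BD 84 were given the same way. T/C = median survival day of treated / controls × 100; T/C > 128% was significant; cures counted at D60.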

Another assay concerns L1210. As to the kind of experiment: Ability to reduce the cell count to 50% in L1210 culture cells. The format is functional. Particulars: Mus musculus, read-out: ID50 (the source's name). Summed up: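 L1210 cells in exponential growth in RPMI 1640 with 2 mM glutamine, penicillin/streptomycin and 10% FCS, 37 °C, 5% CO2. Drugs dissolved in distilled water were added to cells at 0.8 × 10^5 cells/mL for 48 h, then cells were counted. ID50 is the concentration halving cell proliferation versus controls, from regression of dose-response data; mean of two independent experiments.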

In assay [3] the test system is Mus musculus. As to the kind of experiment: Weight change in g when a dose of 1.25 mg/kg administered intraperitoneally to B16 melanoma infected mice. Particulars: route intraperitoneal. The format is functional. Summed up: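 Hybrid BDF1 mice were inoculated ip at D0 with 0.5 mL of B16 melanoma homogenate (1 g tumor in 10 mL physiological serum). Drug was given ip daily on days 1-9, with cis-platinum 0.5 mg/kg as positive control on the same schedule.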

The subject of assay [4] is Mus musculus. The experiment in a line: Weight change in g when a dose of 20 mg/kg administered intraperitoneally to P388 leukemia infected mice. Type of assay: functional. Particulars: route intraperitoneal. A digest of the protocol:
(§3)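 P388 model with a single ip dose. Mice (10 per group) were inoculated ip at D0 with 10^6 P388 cells and given one ip drug dose at D1. Body-weight change (g), median survival day, T/C and survivors at D30 were recorded.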

For assay [5], the system named is Mus musculus. The experiment in a line: Median survival day of P388 leukemia infected mice, when a dose of 5 mg/kg administered intraperitoneally. The format is functional. Particulars: route intraperitoneal. Summed up:
(§4)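 P388 leukaemia in CDF1 hybrid mice, 10 per group. At D0, 10^6 viable cells were inoculated ip, followed by a single ip dose of drug in distilled water on D1. Weight change, median survival day, T/C (treated/control median survival × 100) and survivors at D30 were recorded. Controls were 20 mice.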

Assay [6] deals with Mus musculus. The experiment in a line: Antitumor activity against P388 leukemia in mice at a dose of 5 mg/kg administered intraperitoneally for 5 days. Type of assay: functional. Particulars: route intraperitoneal. A digest of the protocol: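 CDF1 hybrid male or female mice, 10 per group, were inoculated ip on day 0 with 10^6 viable P388 leukemia cells. Drug in distilled water was given ip (0.1 mL/10 g body weight) daily on days 1-5, with vehicle, 5-fluorouracil and BD 84 controls given the same way. T/C = median survival of treated/controls × 100; T/C > 128% counted as significant.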

Assay [7] concerns Mus musculus. The experiment in a line: Antitumor activity against P388 leukemia in mice at a dose of 2.5 mg/kg administered intraperitoneally for 5 days. Type of assay: functional. Particulars: route intraperitoneal. A digest of the protocol: as §2
The test system of assay [8] is Mus musculus. As to the kind of experiment: Antitumor activity against B16 melanoma cells at a dose of 1.25 mg/kg administered intraperitoneally to mice. The format is functional. Particulars: route intraperitoneal. A digest of the protocol: as §1
The test system of assay [9] is Mus musculus. As to the kind of experiment: Antitumor activity against B16 melanoma cells at a dose of 2.5 mg/kg administered intraperitoneally to mice. Particulars: route intraperitoneal. Type of assay: functional. Summed up: as §1
Assay [10] deals with Mus musculus. As to the kind of experiment: Survivors at day 60 when a dose of 1.25 mg/kg to B16 melanoma infected when tested in 10 mice. Type of assay: functional.
The subject of assay [11] is Mus musculus. As to the kind of experiment: Antitumor activity against B16 melanoma cells at a dose of 10 mg/kg administered intraperitoneally to mice. Type of assay: functional. Particulars: route intraperitoneal. A digest of the protocol: as §1
A further assay concerns Calf thymus DNA. The experiment in a line: Apparent DNA affinity constant. Type of assay: nucleic-acid assay. Particulars: Bos taurus. Summed up: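 Apparent DNA affinity constant was measured by competition with ethidium bromide. Buffer was 20 mM Na2HPO4/NaH2PO4, 0.1 M NaCl, 1 mM EDTA, pH 7.4, with calf thymus DNA at 10 μg/mL. Values are given in 10^6 M⁻¹.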
Assay [12] deals with Mus musculus. As to the kind of experiment: Weight change in g when a dose of 20 mg/kg administered intraperitoneally to P388 leukemia model. The format is functional. Particulars: route intraperitoneal. Summed up:
as §3

In assay [13] the test system is Mus musculus. The experiment in a line: Weight change in g when a dose of 10 mg/kg administered intraperitoneally to P388 leukemia model. Type of assay: functional. Particulars: route intraperitoneal. Summed up:
as §3

The test system of assay [14] is Mus musculus. The experiment in a line: Weight change in g when a dose of 80 mg/kg administered intraperitoneally to P388 leukemia model. The format is functional. Particulars: route intraperitoneal. A digest of the protocol: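 P388 leukemia cells (10^6 viable) inoculated ip on day 0 into CDF1 hybrid male or female mice, 10 per test group. Drug dissolved in distilled water and given as a single ip dose on day 1. Body weight change (g) recorded for each dose group, alongside median survival day, T/C and survivors at D30, against vehicle controls (20 mice).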

For assay [15], the system named is Mus musculus. The experiment in a line: Median survival day of B16 melanoma infected micee when a dose of 5 mg/kg administered intraperitoneally. Particulars: route intraperitoneal. Type of assay: functional. A digest of the protocol: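 B16 melanoma in hybrid BD F1 mice. At D0 each mouse was inoculated ip with 0.5 mL of homogenate made from 1 g of tumour in 10 mL of physiological serum. Compounds were given ip daily at the stated doses for 9 days (D1-9), with cis-platinum 0.5 mg/kg under the same schedule as positive control.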

Assay [16] relates to Mus musculus. As to the kind of experiment: Median survival day in P388 leukemia model when a dose of 20 mg/kg administered intraperitoneally. Type of assay: functional. Particulars: route intraperitoneal. Summed up: as §4
The subject of assay [17] is Mus musculus. The experiment in a line: Survivors at day 30 when a dose of 100 mg/kg administered intravenously to P388 leukemia mice model; 1/10. The format is functional. Particulars: route intravenous. Summed up:
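P388 leukaemia in CDF1 hybrid mice, 10 per group. At D0, 10^6 viable cells were inoculated ip, followed by a single iv dose on D1. Weight change, median survival day, T/C (treated/control median survival × 100) and survivors at D30 were recorded.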

Assay [18] concerns Mus musculus. As to the kind of experiment: […] in C38 adenocarcinoma cell line when a dose of 50 mg/kg administered intravenously to mice. The format is functional, MC-38. Particulars: route intravenous. Summed up:
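C38 colon adenocarcinoma in hybrid BD F1 mice, 10 per test. A standard 3-mm³ tumour fragment was implanted sc. Drugs were given iv at the stated doses on D1 or on D2 + D9, following the Geran et al. NCI protocol.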

The test system of assay [19] is Mus musculus. The experiment in a line: Antitumor activity against P388 leukemia in mice at a dose of 10 mg/kg administered intraperitoneally for 5 days. The format is functional. Particulars: route intraperitoneal. A digest of the protocol: as §2
The test system of assay [20] is Mus musculus. As to the kind of experiment: Median survival day in P388 leukemia model when a dose of 10 mg/kg administered intraperitoneally. Type of assay: functional. Particulars: route intraperitoneal. Summed up:
as §4

Assay [21] relates to Mus musculus. As to the kind of experiment: Survivors at day 30 when a dose of 10 mg/kg to P388 leukemia model; 0/10. Type of assay: functional. Summed up:
as §4

The test system of assay [22] is Mus musculus. The experiment in a line: Antitumor activity against P388 cells at a dose of 20 mg/kg administered intraperitoneally P388 Leukemia model. Particulars: route intraperitoneal. The format is functional. Summed up:
(§5)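 Mice were inoculated ip with 10^6 P388 leukemia cells at D0, then given a single ip drug dose on D1. Weight change was recorded. T/C % = median survival day of treated / controls × 100; survivors counted at D30; 10 mice per dose group, 20 controls.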

In assay [23] the test system is Mus musculus. As to the kind of experiment: Antitumor activity against P388 cells at a dose of 10 mg/kg administered intraperitoneally P388 Leukemia model. Type of assay: functional. Particulars: route intraperitoneal. A digest of the protocol: as §5

The record followed here is ChEMBL document CHEMBL1124035, “1-Amino-substituted 4-methyl-5H-pyrido[4,3-b]indoles (gamma-carbolines) as tricyclic analogues of ellipticines: a new class of antineoplastic agents” (1988).

SMILES strings stand for the structures. Several values for one entry are separate records, joined by “and”; a condition that tells them apart may be missing. Equal entries are not always repeated.

In general, T/C refers to the result in the treated group divided by that in the control group, in per cent. With `Cc1cnc(NCCCN(C)C)c2c3cc(O)ccc3n(C)c12`, the T/C in the assay on Mus musculus [1] was 206%; in the assay with Mus musculus [2], 164%; in the assay on Mus musculus [6], 236%; in the assay on Mus musculus [7] it was 184%; in the assay on Mus musculus [8], 123%; in the assay on Mus musculus [9], 134%. The same molecule had a T/C in the assay with Mus musculus [11] of 48%. The IC50 with L1210 was 10 nM. Also, the Weight change in the assay on Mus musculus [3] was 1 g; with Mus musculus [4], -2.5 g. In the assay on Mus musculus [5], this molecule had a Median survival day of 19.75. This molecule also returned a Survivors in the assay with Mus musculus [10] of 0. Moreover, the K aff with Calf thymus DNA is 270000 M⁻¹.
As to `CCN(CC)CCCNc1ncc(C)c2c1c1cc(O)ccc1n2C`, the Weight change in the assay with Mus musculus [12] was -1.2 g; in the assay on Mus musculus [13] it was -0.6 g; in the assay with Mus musculus [14] (dose 20 mg/kg, in the assay text read “20 mg/kg” for “80 mg/kg”), -1.2 g; in the assay on Mus musculus [3], -2.5 g. The Median survival day in the assay with Mus musculus [15] is 41.25; with Mus musculus [16] it was 20.8; in the assay on Mus musculus [20] it was 17.8. For the same molecule, in the assay with L1210, the IC50 was determined as 30 nM. Also, the Survivors in the assay on Mus musculus [17] was determined as 1; with Mus musculus [21], 0. The same molecule displayed a Median tumoral volume with Mus musculus [18] of 1.38 cm*3. For the same molecule, the T/C was 205% in the assay with Mus musculus [19]; 166% with Mus musculus [6]; 149% with Mus musculus [7]; 133% in the assay on Mus musculus [8]; 145% and 170% with Mus musculus [9] (2.5 mg/kg); 79% in the assay on Mus musculus [11]. The K aff in the assay on Calf thymus DNA was found to be 240000 M⁻¹.
On to `CCN(CC)CCCNc1[nH]cc(C)c2nc3ccc(O)cc3c1-2`, for which the T/C is on record as 139% with Mus musculus [22]; 174% with Mus musculus [1]; 185% with Mus musculus [19]; 170% in the assay with Mus musculus [6]; 162% in the assay on Mus musculus [7]; 124% with Mus musculus [9]. In addition, the T/C in the assay on Mus musculus [23] came out at 129%; with Mus musculus [11], 205%. For the same molecule, the Weight change in the assay with Mus musculus [12] was 0.2 g; in the assay with Mus musculus [13] it was 1.2 g; in the assay on Mus musculus [14], -1.7 g. In addition, in the assay with L1210, the IC50 stood at 60 nM. Further, the Median survival day is 16.25 in the assay with Mus musculus [16] and 15.1 in the assay on Mus musculus [20]. For the same molecule, the K aff with Calf thymus DNA was 200000 M⁻¹. This molecule yielded a Survivors in the assay with Mus musculus [21] of 0.
